Results from ChEMBL document CHEMBL6078622, “Enhancing outer membrane permeability of tetracycline antibiotics in P. aeruginosa using TOB-CIP conjugates” (RSC Med Chem, 2024).
Active and inactive are the calls of the source. The rule behind the calls is not given here.

Assays:
Pseudomonas aeruginosa [1] = assay: Synergistic antibacterial activity against Pseudomonas aeruginosa PA200 assessed as fractional inhibitory concentration index in presence of minocycline by checkerboard assay; type: functional
Pseudomonas aeruginosa [2] = assay: Antibacterial activity against Pseudomonas aeruginosa PA264 assessed as reduction in bacterial load incubated for 2 hrs in presence of eravacycline by time kill assay; type: functional, organism-based
Pseudomonas aeruginosa [3] = assay: Synergistic antibacterial activity against Pseudomonas aeruginosa PA259 assessed as fractional inhibitory concentration index in presence of minocycline by checkerboard assay; type: functional
Pseudomonas aeruginosa [4] = assay: Antibacterial activity against Pseudomonas aeruginosa PA100036 assessed as inhibition of visible bacterial growth by CLSI based broth-microdilution method; type: functional
Pseudomonas aeruginosa [5] = assay: Synergistic antibacterial activity against Pseudomonas aeruginosa PA100036 assessed as fold change in doxycycline MIC by CLSI based broth-microdilution method relative to doxycycline alone; type: functional
Pseudomonas aeruginosa [6] = assay: Antibacterial activity against Pseudomonas aeruginosa PA101243 assessed as eravacycline MIC by CLSI based broth-microdilution method; type: functional
Pseudomonas aeruginosa [7] = assay: Antibacterial activity against Pseudomonas aeruginosa PA262 assessed as tigecycline MIC by CLSI based broth-microdilution method; type: functional
Pseudomonas aeruginosa [8] = assay: Antibacterial activity against Pseudomonas aeruginosa PA259 assessed as minocycline MIC by CLSI based broth-microdilution method; type: functional
Escherichia [9] = assay: Synergistic antibacterial activity against Escherichia 107115 assessed as fold change in minocycline MIC by CLSI based broth-microdilution method relative to minocycline alone; type: functional
Summary of the method: (§1)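 Checkerboard combination assay against E. coli EC107115 (MDR) and EC94474 (colistin-resistant), run in biological duplicates; the fold change is the tetracycline MIC in combination relative to its MIC alone.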

Pseudomonas aeruginosa [10] = assay: Synergistic antibacterial activity against Pseudomonas aeruginosa PA259 assessed as fractional inhibitory concentration index in presence of eravacycline by checkerboard assay; type: functional
HepG2 = assay: Cytotoxicity against human HepG2 cells assessed as reduction in cell viability at 400 uM; type: functional, cell-based
Pseudomonas aeruginosa [11] = assay: Antibacterial activity against Pseudomonas aeruginosa PAO1 assessed as inhibition of bacterial growth by measuring fold change in MIC in presence of 25 % fetal bovine serum by CLSI protocol based assay; type: functional
Pseudomonas aeruginosa [12] = assay: Synergistic antibacterial activity against Pseudomonas aeruginosa PA100036 assessed as fold change in eravacycline MIC by CLSI based broth-microdilution method relative to eravacycline alone; type: functional
Pseudomonas aeruginosa [13] = assay: Antibacterial activity against Pseudomonas aeruginosa PA114228 assessed as minocycline MIC by CLSI based broth-microdilution method; type: functional
Pseudomonas aeruginosa [14] = assay: Antibacterial activity against Pseudomonas aeruginosa PA262 assessed as minocycline MIC by CLSI based broth-microdilution method; type: functional
Pseudomonas aeruginosa [15] = assay: Synergistic antibacterial activity against Pseudomonas aeruginosa PA264 in presence of eravacycline by checkerboard assay; type: functional
Pseudomonas aeruginosa [16] = assay: Synergistic antibacterial activity against Pseudomonas aeruginosa PA114228 assessed as fold change in doxycycline MIC by CLSI based broth-microdilution method relative to doxycycline alone; type: functional
Pseudomonas aeruginosa [17] = assay: Antibacterial activity against Pseudomonas aeruginosa PA259 assessed as increase in bacterial load in presence of eravacycline by time kill assay; type: functional, organism-based
Pseudomonas aeruginosa [18] = assay: Synergistic antibacterial activity against Pseudomonas aeruginosa PA095 in presence of doxycycline by checkerboard assay; type: functional
Pseudomonas aeruginosa [19] = assay: Synergistic antibacterial activity against Pseudomonas aeruginosa PA259 assessed as fractional inhibitory concentration index in presence of doxycycline by checkerboard assay; type: functional
Pseudomonas aeruginosa [20] = assay: Synergistic antibacterial activity against Pseudomonas aeruginosa PA200 assessed as fractional inhibitory concentration index in presence of tigecycline by checkerboard assay; type: functional
Pseudomonas aeruginosa [21] = assay: Synergistic antibacterial activity against Pseudomonas aeruginosa PA200 in presence of tigecycline by checkerboard assay; type: functional
Pseudomonas aeruginosa [22] = assay: Synergistic antibacterial activity against Pseudomonas aeruginosa PA114228 assessed as fractional inhibitory concentration index in presence of doxycycline by checkerboard assay; type: functional
Pseudomonas aeruginosa [23] = assay: Synergistic antibacterial activity against Pseudomonas aeruginosa PAO1 assessed as fold change in tigecycline MIC by checkerboard analysis relative to Tigecycline alone; type: functional
Pseudomonas aeruginosa [24] = assay: Antibacterial activity against Pseudomonas aeruginosa PA264 assessed as eravacycline MIC by CLSI based broth-microdilution method; type: functional
Pseudomonas aeruginosa [25] = assay: Synergistic antibacterial activity against Pseudomonas aeruginosa PA095 assessed as fold change in tigecycline MIC by CLSI based broth-microdilution method relative to tigecycline alone; type: functional
Pseudomonas aeruginosa [26] = assay: Synergistic antibacterial activity against Pseudomonas aeruginosa PA259 in presence of doxycycline by checkerboard assay; type: functional
Escherichia [27] = assay: Synergistic antibacterial activity against Escherichia 94474 assessed as fold change in minocycline MIC by CLSI based broth-microdilution method relative to minocycline alone; type: functional; summary of the method: as §1
Pseudomonas aeruginosa [28] = assay: Synergistic antibacterial activity against Pseudomonas aeruginosa PA264 assessed as fold change in tigecycline MIC by CLSI based broth-microdilution method relative to tigecycline alone; type: functional
Pseudomonas aeruginosa [29] = assay: Synergistic antibacterial activity against Pseudomonas aeruginosa PA101243 assessed as fold change in eravacycline MIC by CLSI based broth-microdilution method relative to eravacycline alone; type: functional
Pseudomonas aeruginosa [30] = assay: Antibacterial activity against Pseudomonas aeruginosa PA264 assessed as doxycycline MIC by CLSI based broth-microdilution method; type: functional
Pseudomonas aeruginosa [31] = assay: Synergistic antibacterial activity against Pseudomonas aeruginosa PA114228 in presence of tigecycline by checkerboard assay; type: functional
Pseudomonas aeruginosa [32] = assay: Synergistic antibacterial activity against Pseudomonas aeruginosa PA100036 assessed as fractional inhibitory concentration index in presence of eravacycline by checkerboard assay; type: functional
Pseudomonas aeruginosa [33] = assay: Antibacterial activity against Pseudomonas aeruginosa PA101243 assessed as inhibition of visible bacterial growth by CLSI based broth-microdilution method; type: functional
Pseudomonas aeruginosa [34] = assay: Antibacterial activity against Pseudomonas aeruginosa PA095 assessed as inhibition of visible bacterial growth by CLSI based broth-microdilution method; type: functional
Pseudomonas aeruginosa [35] = assay: Synergistic antibacterial activity against Pseudomonas aeruginosa PA264 assessed as fractional inhibitory concentration index in presence of minocycline by checkerboard assay; type: functional
Escherichia coli = assay: Antibacterial activity against Escherichia coli ATCC 25922 assessed as inhibition of visible bacterial growth by CLSI based broth-microdilution method; type: functional
Pseudomonas aeruginosa [36] = assay: Antibacterial activity against Pseudomonas aeruginosa PA095 assessed as doxycycline MIC by CLSI based broth-microdilution method; type: functional
Pseudomonas aeruginosa [37] = assay: Synergistic antibacterial activity against Pseudomonas aeruginosa PA262 assessed as fractional inhibitory concentration index in presence of doxycycline by checkerboard assay; type: functional
Pseudomonas aeruginosa [38] = assay: Antibacterial activity against Pseudomonas aeruginosa PA095 assessed as minocycline MIC by CLSI based broth-microdilution method; type: functional
Pseudomonas aeruginosa [39] = assay: Synergistic antibacterial activity against Pseudomonas aeruginosa PA095 in presence of eravacycline by checkerboard assay; type: functional
Pseudomonas aeruginosa [40] = assay: Synergistic antibacterial activity against Pseudomonas aeruginosa PA114228 in presence of minocycline by checkerboard assay; type: functional
Pseudomonas aeruginosa [41] = assay: Synergistic antibacterial activity against Pseudomonas aeruginosa PA259 assessed as fold change in eravacycline MIC by CLSI based broth-microdilution method relative to eravacycline alone; type: functional
Pseudomonas aeruginosa [42] = assay: Synergistic antibacterial activity against Pseudomonas aeruginosa PA259 assessed as fold change in tigecycline MIC by CLSI based broth-microdilution method relative to tigecycline alone; type: functional

SMILES: Cl.Cl.Cl.Cl.Cl.Cl.NC[C@H]1O[C@H](O[C@H]2[C@H](OCCCCCCCCCCCCNC(=O)c3cn(C4CC4)c4cc(N5CCNCC5)c(F)cc4c3=O)[C@@H](O[C@H]3O[C@H](CO)[C@@H](O)[C@H](N)[C@H]3O)[C@H](N)C[C@@H]2N)[C@H](N)C[C@@H]1O
- fractional inhibitory concentration index (FICI) (Pseudomonas aeruginosa [1]): 0.312
- Activity (Pseudomonas aeruginosa [2]): Active
- fractional inhibitory concentration index (FICI) (Pseudomonas aeruginosa [3]): 0.002
- MIC (Pseudomonas aeruginosa [4]): > 128 µg/mL
- fold change (FC) (Pseudomonas aeruginosa [5]): 128
- MIC (Pseudomonas aeruginosa [6]): 2 µg/mL
- MIC (Pseudomonas aeruginosa [7]): 2 µg/mL
- MIC (Pseudomonas aeruginosa [8]): 0.25 µg/mL
- fold change (FC) (Escherichia [9]): 32
- fractional inhibitory concentration index (FICI) (Pseudomonas aeruginosa [10]): 0.008
- Activity (HepG2): Active
- fold change (FC) (Pseudomonas aeruginosa [11]): 128
- fold change (FC) (Pseudomonas aeruginosa [12]): 256
- MIC (Pseudomonas aeruginosa [13]): 64 µg/mL
- MIC (Pseudomonas aeruginosa [14]): 2 µg/mL
- MIC (Pseudomonas aeruginosa [15]): 8 µg/mL
- fold change (FC) (Pseudomonas aeruginosa [16]): 128
- Activity (Pseudomonas aeruginosa [17]): Active
- MIC (Pseudomonas aeruginosa [18]): 2 µg/mL
- fractional inhibitory concentration index (FICI) (Pseudomonas aeruginosa [19]): 0.008
- fractional inhibitory concentration index (FICI) (Pseudomonas aeruginosa [20]): 0.187
- MIC (Pseudomonas aeruginosa [21]): 8 µg/mL
- fractional inhibitory concentration index (FICI) (Pseudomonas aeruginosa [22]): 0.004
- fold change (FC) (Pseudomonas aeruginosa [23]): 64
- MIC (Pseudomonas aeruginosa [24]): 0.125 µg/mL
- fold change (FC) (Pseudomonas aeruginosa [25]): 2
- MIC (Pseudomonas aeruginosa [26]): 8 µg/mL
- fold change (FC) (Escherichia [27]): 8
- fold change (FC) (Pseudomonas aeruginosa [28]): 32
- fold change (FC) (Pseudomonas aeruginosa [29]): 4
- MIC (Pseudomonas aeruginosa [30]): 0.5 µg/mL
- MIC (Pseudomonas aeruginosa [31]): 8 µg/mL
- fractional inhibitory concentration index (FICI) (Pseudomonas aeruginosa [32]): 0.008
- MIC (Pseudomonas aeruginosa [33]): > 128 µg/mL
- MIC (Pseudomonas aeruginosa [34]): 8 µg/mL
- fractional inhibitory concentration index (FICI) (Pseudomonas aeruginosa [35]): 0.031
- MIC (Escherichia coli): > 128 µg/mL
- MIC (Pseudomonas aeruginosa [36]): 4 µg/mL
- fractional inhibitory concentration index (FICI) (Pseudomonas aeruginosa [37]): 0.002
- MIC (Pseudomonas aeruginosa [38]): 1 µg/mL
- MIC (Pseudomonas aeruginosa [39]): 2 µg/mL
- MIC (Pseudomonas aeruginosa [40]): 8 µg/mL
- fold change (FC) (Pseudomonas aeruginosa [41]): 512
- fold change (FC) (Pseudomonas aeruginosa [42]): 128
